# Measurements published in paper PMC7482441 (Pharmacological Research, 2020).
# Tests used:
# IGFBP1 = test: Circulating biomarker, baseline vs 4-week treatment; format: in vivo, human; settings: 20 DMD patients, OLink, p-value 1.7e-8, FDR 4e-6
# UMX 101 hamsters = settings: lifelong preventive treatment; cited from earlier work
# ambulant boys with DMD = test: Phase Ib safety assessments; format: in vivo, human
# Summary of the method: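 Open-label study in boys aged 6–14 with genetically confirmed DMD, walking ≥75 m and on stable corticosteroids ≥6 months. Dosing was oral, 50–300 mg TID for 4 weeks, in 4 ascending cohorts. Assessments at screening, weeks 1, 2 and 4, and 1–2 weeks post-treatment: physical exam, AEs, supine/standing blood pressure and heart rate, respiratory rate. Also 12-lead ECG with QT, read locally and centrally, plus blood/urine haematology and biochemistry.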
# [1] = Population PK / non-compartmental analysis of plasma Rimeporide in DMD boys; format: in vivo, human; settings: for half-life: male, human, plasma, po
# Summary of the method: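 Sparse plasma sampling: Day 1 pre-dose, 0.5–1, 1–2, 2.5–3.5 and ~6 h post-dose; Day 28 at 0.5–1 and ~6 h. Drug was quantified by a validated LC–MS/MS method. A 3-compartment population model with absorption and first-order elimination was fitted in NONMEM, pooled with healthy-volunteer and heart-failure data.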
# IGFBP6 = test: Circulating biomarker, baseline vs 4-week treatment; format: in vivo, human; settings: 20 DMD patients, OLink, p-value 0.0044, FDR 0.89
# [2] = Cohort 1 N = 5, 150 to 225 mg daily oral, 4 weeks
# [3] = Cohort 2 N = 5, 300 to 450 mg daily oral, 4 weeks
# [4] = Cohort 3 N = 5, 450 to 600 mg daily oral, 4 weeks
# [5] = Cohort 4 N = 5, 600 to 900 mg daily oral, 4 weeks
structure (smiles),measurement,setting,value
[H]/N=C(\N)NC(=O)c1cc(S(C)(=O)=O)c(S(C)(=O)=O)cc1C [Rimeporide],"IGFBP1: Term (TRT, linear mixed effect model, Day 28 vs Day 0)",IGFBP1,−2.7123
same,mortality,UMX 101 hamsters,dramatic reduction in mortality
same,12-lead ECGs,ambulant boys with DMD; 4-week treatment,no clinically important changes
same,Abdominal pain upper: patients (events),"ambulant boys with DMD; All patients N = 20, 4 weeks",2 (3 events)
same,Chills: patients (events),"ambulant boys with DMD; All patients N = 20, 4 weeks",1 (2 events)
same,Cough: patients (events),"ambulant boys with DMD; All patients N = 20, 4 weeks",3 (3 events)
same,Dizziness: patients (events),"ambulant boys with DMD; All patients N = 20, 4 weeks",1 (1 event)
same,Ear and labyrinth disorders: patients (events),"ambulant boys with DMD; All patients N = 20, 4 weeks",1 (1 event)
same,Fall: patients (events),"ambulant boys with DMD; All patients N = 20, 4 weeks",1 (1 event)
same,Flushing: patients (events),"ambulant boys with DMD; All patients N = 20, 4 weeks",2 (3 events)
same,Gastrointestinal disorders: patients (events),"ambulant boys with DMD; All patients N = 20, 4 weeks",6 (10 events)
same,General disorders and administration site conditions: patients (events),"ambulant boys with DMD; All patients N = 20, 4 weeks",2 (3 events)
same,Infections and infestations: patients (events),"ambulant boys with DMD; All patients N = 20, 4 weeks",4 (4 events)
same,"Injury, poisoning and procedural complications: patients (events)","ambulant boys with DMD; All patients N = 20, 4 weeks",1 (1 event)
same,Mouth ulceration: patients (events),"ambulant boys with DMD; All patients N = 20, 4 weeks",1 (1 event)
same,Nervous system disorders: patients (events),"ambulant boys with DMD; All patients N = 20, 4 weeks",7 (8 events)
same,Oropharyngeal pain: patients (events),"ambulant boys with DMD; All patients N = 20, 4 weeks",1 (1 event)
same,Presyncope: patients (events),"ambulant boys with DMD; All patients N = 20, 4 weeks",1 (1 event)
same,Pyrexia: patients (events),"ambulant boys with DMD; All patients N = 20, 4 weeks",1 (1 event)
same,"Respiratory, thoracic and mediastinal disorders: patients (events)","ambulant boys with DMD; All patients N = 20, 4 weeks",4 (4 events)
same,Tympanic membrane perforation: patients (events),"ambulant boys with DMD; All patients N = 20, 4 weeks",1 (1 event)
same,Vascular disorders: patients (events),"ambulant boys with DMD; All patients N = 20, 4 weeks",2 (3 events)
same,Vomiting: patients (events),"ambulant boys with DMD; All patients N = 20, 4 weeks",2 (2 events)
same,Abdominal pain upper: patients (events),ambulant boys with DMD; [2],0
same,Any treatment-emergent adverse event: patients (events),ambulant boys with DMD; [2],2 (6 events)
same,Chills: patients (events),ambulant boys with DMD; [2],1 (2 events)
same,Cough: patients (events),ambulant boys with DMD; [2],0
same,Diarrhoea: patients (events),ambulant boys with DMD; [2],0
same,Dizziness: patients (events),ambulant boys with DMD; [2],0
same,Ear and labyrinth disorders: patients (events),ambulant boys with DMD; [2],0
same,Fall: patients (events),ambulant boys with DMD; [2],1 (1 event)
same,Flushing: patients (events),ambulant boys with DMD; [2],0
same,Gastrointestinal disorders: patients (events),ambulant boys with DMD; [2],0
same,General disorders and administration site conditions: patients (events),ambulant boys with DMD; [2],1 (2 events)
same,Headache: patients (events),ambulant boys with DMD; [2],1 (1 event)
same,Infections and infestations: patients (events),ambulant boys with DMD; [2],0
same,"Injury, poisoning and procedural complications: patients (events)",ambulant boys with DMD; [2],1 (1 event)
same,Mouth ulceration: patients (events),ambulant boys with DMD; [2],0
same,Nasopharyngitis: patients (events),ambulant boys with DMD; [2],0
same,Nervous system disorders: patients (events),ambulant boys with DMD; [2],1 (1 event)
same,Oropharyngeal pain: patients (events),ambulant boys with DMD; [2],0
same,Presyncope: patients (events),ambulant boys with DMD; [2],0
same,Pyrexia: patients (events),ambulant boys with DMD; [2],0
same,"Respiratory, thoracic and mediastinal disorders: patients (events)",ambulant boys with DMD; [2],0
same,Tympanic membrane perforation: patients (events),ambulant boys with DMD; [2],0
same,Vascular disorders: patients (events),ambulant boys with DMD; [2],0
same,Vomiting: patients (events),ambulant boys with DMD; [2],0
same,Abdominal pain upper: patients (events),ambulant boys with DMD; [3],0
same,Any treatment-emergent adverse event: patients (events),ambulant boys with DMD; [3],1 (3 events)
same,Chills: patients (events),ambulant boys with DMD; [3],0
same,Cough: patients (events),ambulant boys with DMD; [3],1 (1 event)
same,Diarrhoea: patients (events),ambulant boys with DMD; [3],0
same,Dizziness: patients (events),ambulant boys with DMD; [3],0
same,Ear and labyrinth disorders: patients (events),ambulant boys with DMD; [3],0
same,Fall: patients (events),ambulant boys with DMD; [3],0
same,Flushing: patients (events),ambulant boys with DMD; [3],0
same,Gastrointestinal disorders: patients (events),ambulant boys with DMD; [3],1 (1 event)
same,General disorders and administration site conditions: patients (events),ambulant boys with DMD; [3],0
same,Headache: patients (events),ambulant boys with DMD; [3],0
same,Infections and infestations: patients (events),ambulant boys with DMD; [3],1 (1 event)
same,"Injury, poisoning and procedural complications: patients (events)",ambulant boys with DMD; [3],0
same,Mouth ulceration: patients (events),ambulant boys with DMD; [3],1 (1 event)
same,Nasopharyngitis: patients (events),ambulant boys with DMD; [3],1 (1 event)
same,Nervous system disorders: patients (events),ambulant boys with DMD; [3],0
same,Oropharyngeal pain: patients (events),ambulant boys with DMD; [3],0
same,Presyncope: patients (events),ambulant boys with DMD; [3],0
same,Pyrexia: patients (events),ambulant boys with DMD; [3],0
same,"Respiratory, thoracic and mediastinal disorders: patients (events)",ambulant boys with DMD; [3],1 (1 event)
same,Tympanic membrane perforation: patients (events),ambulant boys with DMD; [3],0
same,Vascular disorders: patients (events),ambulant boys with DMD; [3],0
same,Vomiting: patients (events),ambulant boys with DMD; [3],0
same,Abdominal pain upper: patients (events),ambulant boys with DMD; [4],1 (2 events)
same,Any treatment-emergent adverse event: patients (events),ambulant boys with DMD; [4],5 (15 events)
same,Chills: patients (events),ambulant boys with DMD; [4],0
same,Cough: patients (events),ambulant boys with DMD; [4],1 (1 event)
same,Diarrhoea: patients (events),ambulant boys with DMD; [4],3 (4 events)
same,Dizziness: patients (events),ambulant boys with DMD; [4],1 (1 event)
same,Ear and labyrinth disorders: patients (events),ambulant boys with DMD; [4],0
same,Fall: patients (events),ambulant boys with DMD; [4],0
same,Flushing: patients (events),ambulant boys with DMD; [4],1 (1 event)
same,Gastrointestinal disorders: patients (events),ambulant boys with DMD; [4],4 (8 events)
same,General disorders and administration site conditions: patients (events),ambulant boys with DMD; [4],0
same,Headache: patients (events),ambulant boys with DMD; [4],2 (2 events)
same,Infections and infestations: patients (events),ambulant boys with DMD; [4],2 (2 events)
same,"Injury, poisoning and procedural complications: patients (events)",ambulant boys with DMD; [4],0
same,Mouth ulceration: patients (events),ambulant boys with DMD; [4],0
same,Nasopharyngitis: patients (events),ambulant boys with DMD; [4],2 (2 events)
same,Nervous system disorders: patients (events),ambulant boys with DMD; [4],3 (3 events)
same,Oropharyngeal pain: patients (events),ambulant boys with DMD; [4],0
same,Presyncope: patients (events),ambulant boys with DMD; [4],0
same,Pyrexia: patients (events),ambulant boys with DMD; [4],0
same,"Respiratory, thoracic and mediastinal disorders: patients (events)",ambulant boys with DMD; [4],1 (1 event)
same,Tympanic membrane perforation: patients (events),ambulant boys with DMD; [4],0
same,Vascular disorders: patients (events),ambulant boys with DMD; [4],1 (1 event)
same,Vomiting: patients (events),ambulant boys with DMD; [4],2 (2 events)
same,Abdominal pain upper: patients (events),ambulant boys with DMD; [5],1 (1 event)
same,Any treatment-emergent adverse event: patients (events),ambulant boys with DMD; [5],4 (13 events)
same,Chills: patients (events),ambulant boys with DMD; [5],0
same,Cough: patients (events),ambulant boys with DMD; [5],1 (1 event)
same,Diarrhoea: patients (events),ambulant boys with DMD; [5],0
same,Dizziness: patients (events),ambulant boys with DMD; [5],0
same,Ear and labyrinth disorders: patients (events),ambulant boys with DMD; [5],1 (1 event)
same,Flushing: patients (events),ambulant boys with DMD; [5],1 (2 events)
same,Gastrointestinal disorders: patients (events),ambulant boys with DMD; [5],1 (1 event)
same,General disorders and administration site conditions: patients (events),ambulant boys with DMD; [5],1 (1 event)
same,Headache: patients (events),ambulant boys with DMD; [5],2 (3 events)
same,Infections and infestations: patients (events),ambulant boys with DMD; [5],1 (1 event)
same,Mouth ulceration: patients (events),ambulant boys with DMD; [5],0
same,Nasopharyngitis: patients (events),ambulant boys with DMD; [5],1 (1 event)
same,Nervous system disorders: patients (events),ambulant boys with DMD; [5],3 (4 events)
same,Oropharyngeal pain: patients (events),ambulant boys with DMD; [5],1 (1 event)
same,Presyncope: patients (events),ambulant boys with DMD; [5],1 (1 event)
same,Pyrexia: patients (events),ambulant boys with DMD; [5],1 (1 event)
same,"Respiratory, thoracic and mediastinal disorders: patients (events)",ambulant boys with DMD; [5],2 (2 events)
same,Tympanic membrane perforation: patients (events),ambulant boys with DMD; [5],1 (1 event)
same,Vascular disorders: patients (events),ambulant boys with DMD; [5],1 (2 events)
same,Vomiting: patients (events),ambulant boys with DMD; [5],0
same,gastrin levels,ambulant boys with DMD; after a four-week treatment,No modifications of gastrin levels
same,TEAEs of mild intensity,ambulant boys with DMD; all cohorts,Thirty-five
same,TEAEs reported as severe,ambulant boys with DMD; all cohorts,2
same,SAE related to study medication,"ambulant boys with DMD; all doses, 4 weeks, 20 DMD boys",No SAE related to study medication was reported
same,blood pressure and heart rate,"ambulant boys with DMD; standing and supine, 4-week treatment",devoid of any blood pressure or heart rate lowering effects
same,"treatment emergent adverse events (TEAEs), total events",ambulant boys with DMD; twelve patients of 20,37
same,TAT (time above 500 ng/ml over 24 h),"[1]; Cohort 1, 150 to 225 mg daily oral, Day 1, mean, N 5",6.6 h
same,TAT (time above 500 ng/ml over 24 h),"[1]; Cohort 1, 150 to 225 mg daily oral, Day 28, mean, N 4",8.4 h
same,TAT (time above 500 ng/ml over 24 h),"[1]; Cohort 2, 300 to 450 mg daily oral, Day 1, mean, N 5",17 h
same,TAT (time above 500 ng/ml over 24 h),"[1]; Cohort 2, 300 to 450 mg daily oral, Day 28, mean, N 5",15 h
same,TAT (time above 500 ng/ml over 24 h),"[1]; Cohort 3, 450 to 600 mg daily oral, Day 1, mean, N 5",18 h
same,TAT (time above 500 ng/ml over 24 h),"[1]; Cohort 3, 450 to 600 mg daily oral, Day 28, mean, N 5",16 h
same,TAT (time above 500 ng/ml over 24 h),"[1]; Cohort 4, 600 to 900 mg daily oral, Day 1, mean, N 5",19.0 h
same,TAT (time above 500 ng/ml over 24 h),"[1]; Cohort 4, 600 to 900 mg daily oral, Day 28, mean, N 5",18 h
same,dose linearity of PK,[1]; DMD patients,dose linear
same,accumulation with time,"[1]; DMD patients, repeated dosing 4 weeks",no sign of any accumulation
same,effect of fed condition on AUC24,[1]; fed condition,no impact
same,effect of fed condition on Cmax,[1]; fed condition,decrease
same,exposure in children compared to healthy adults,[1]; in vivo,slightly higher exposure than in adults
same,half-life,"[1]; T1/2, Cohort 3, 450 to 600 mg daily oral, Day 1, mean, N 5",3.9 h
same,half-life,"[1]; T1/2, Cohort 3, 450 to 600 mg daily oral, Day 28, mean, N 5",3.76 h
same,half-life,"[1]; T1/2, Cohort 4, 600 to 900 mg daily oral, Day 1, mean, N 5",3.9 h
same,half-life,"[1]; T1/2, Cohort 4, 600 to 900 mg daily oral, Day 28, mean, N 5",3.75 h
same,time post dose at which Cmax occurred,"[1]; oral immediate release capsules, Days 1 and 28",1 to 2 h
same,"IGFBP6: Term (TRT, linear mixed effect model, Day 28 vs Day 0)",IGFBP6,−0.3144
